Data set [1] in a line: Volume of distribution at steady state in Sprague-Dawley rat at 1 mg/kg, iv by LC-MS/MS analysis. The class given is ADME, organism-based. The following applies: in vivo, read-out: Vdss. In short, it runs like this: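 Male SD rats (199-214 g), three per route, single dose 1 mg/kg iv or 10 mg/kg po. Jugular blood (~200 μL) into heparinized tubes at set times; plasma by centrifugation, protein precipitation with acetonitrile containing verapamil and glibenclamide; drug measured by LC-MS/MS.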

A short description of data set [2]: Metabolic stability in human liver microsomes assessed as half life at 1 uM preincubated for 10 mins followed by NADPH addition measured upto 60 mins by LC-MS/MS analysis. The class given is ADME, Microsome. The method in brief: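 Liver microsomes from male SD rat, dog or human at 0.5 mg/mL in 100 mM potassium phosphate pH 7.4 with 1 μM compound. Prewarmed 37 °C 10 min, started with 1 mM NADPH. Stopped at 0, 5, 10, 20, 40, 60 min with cold methanol containing glibenclamide internal standard; supernatant by LC–MS/MS; T1/2 and CLint derived.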

For data set [3], the system named is K562. The data set is described as follows: Antiproliferative activity against human K562 assessed as reduction in cell viability measured after 72 hrs using alamar blue based fluorescence method. Format: functional. The following applies: K562, 72 h. In short, it runs like this: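 Leukemia lines grown in IMDM with penicillin/streptomycin, HL-60 with 20% FBS and K562 with 10% FBS, at 37 °C, 5% CO2. Cells in 96-well plates exposed to drug for 72 h. Alamar blue (1 mM solution) added for 5–6 h, fluorescence read at 530/590 nm.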

Data set [4] has as its target Histone deacetylase 5 (Homo sapiens) (UniProt Q9UQL6). The data set can be described thus: Inhibition of HDAC5 (unknown origin) using Fluor de Lys substrate by fluorescence assay relative to control. In short, it runs like this:
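Recombinant HDAC isoform assays run by a contract lab. Compounds in DMSO, 10-dose IC50 mode, 3-fold serial dilution from 50 μM. Duplicate runs; IC50 from curve fitting.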

Data set [5] has as its system SF-268. The data set is described as follows: Growth inhibition of human SF268 cells assessed as cell growth inhibition at 10 uM incubated for 48 hrs by sulforhodamine B assay. The following applies: SF-268, 48 h, read-out: GI. The class given is functional.
The test system of data set [6] is NCI/ADR-RES. The data set is described as follows: Growth inhibition of human NCI/ADR-RES cells assessed as cell growth inhibition at 10 uM incubated for 48 hrs by sulforhodamine B assay. Format: functional. The conditions noted are these: read-out: GI.

Calls of active or inactive are those of the source. The rule behind the calls is not given here.

Chain of Histone deacetylase 5 (Homo sapiens) (Q9UQL6 whole entry, canonical isoform): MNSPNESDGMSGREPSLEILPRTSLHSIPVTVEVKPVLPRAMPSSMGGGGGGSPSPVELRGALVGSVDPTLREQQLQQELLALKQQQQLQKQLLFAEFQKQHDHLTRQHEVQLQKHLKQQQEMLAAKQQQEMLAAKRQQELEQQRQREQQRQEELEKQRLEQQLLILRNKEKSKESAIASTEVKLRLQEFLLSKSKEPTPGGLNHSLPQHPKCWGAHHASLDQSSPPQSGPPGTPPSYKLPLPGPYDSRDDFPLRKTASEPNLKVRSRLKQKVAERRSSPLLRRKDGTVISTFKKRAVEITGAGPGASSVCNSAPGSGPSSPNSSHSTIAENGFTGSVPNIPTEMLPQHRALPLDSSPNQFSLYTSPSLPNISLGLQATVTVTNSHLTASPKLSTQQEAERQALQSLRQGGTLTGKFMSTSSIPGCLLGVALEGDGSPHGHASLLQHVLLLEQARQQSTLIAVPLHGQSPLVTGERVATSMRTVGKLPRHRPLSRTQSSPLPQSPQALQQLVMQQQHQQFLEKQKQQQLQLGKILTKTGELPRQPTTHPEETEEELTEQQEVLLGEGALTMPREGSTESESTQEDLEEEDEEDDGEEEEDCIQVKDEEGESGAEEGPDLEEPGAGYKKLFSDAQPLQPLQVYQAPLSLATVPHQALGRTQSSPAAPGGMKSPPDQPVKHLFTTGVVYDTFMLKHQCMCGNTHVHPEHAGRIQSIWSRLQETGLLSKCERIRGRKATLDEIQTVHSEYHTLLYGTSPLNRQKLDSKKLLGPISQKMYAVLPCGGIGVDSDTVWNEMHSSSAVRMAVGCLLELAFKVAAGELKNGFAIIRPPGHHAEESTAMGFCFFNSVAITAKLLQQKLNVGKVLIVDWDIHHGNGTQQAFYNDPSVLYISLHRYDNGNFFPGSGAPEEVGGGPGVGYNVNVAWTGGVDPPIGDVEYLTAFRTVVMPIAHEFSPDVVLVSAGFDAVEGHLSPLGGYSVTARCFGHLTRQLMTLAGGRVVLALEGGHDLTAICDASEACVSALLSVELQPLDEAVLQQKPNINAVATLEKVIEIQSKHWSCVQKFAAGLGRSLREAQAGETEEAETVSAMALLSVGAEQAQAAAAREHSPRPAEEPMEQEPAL

For the compound `Nc1cc(F)ccc1NC(=O)c1ccc(CNC(=O)/C=C2\NC(=O)c3ccccc32)cc1`, in data set [1], the Vd was determined as 0.493 L/kg. For the same compound, in data set [2], the half-life at 1 µM was determined as 4.87 h. The 50% inhibitory concentration (IC50) in data set [3] is 193 nM. Also, the inhibition entry in data set [4] is “inactive”. For the same compound, the inhibition of growth at 10 µM in data set [5] stood at 36%; in data set [6], 18%.
